EPA's CvTdb concentration-time database

Tests used:
Rat [1] = assay: concentration in plasma after dosing; conditions: 0.75 h; dosed: 2-Methyltetrahydrofuran; 40 mg/kg; iv; Male; Harlan Sprague Dawley
Rat [2] = assay: concentration in brain after dosing; conditions: 2 h; dosed: 2-Methyltetrahydrofuran; 40 mg/kg; iv; Female; Harlan Sprague Dawley
Rat [3] = assay: concentration in plasma after dosing; conditions: 1.5 h; dosed: 2-Methyltetrahydrofuran; 40 mg/kg; iv; Male; Harlan Sprague Dawley
Rat [4] = assay: concentration in plasma after dosing; conditions: 7 min; dosed: 2-Methyltetrahydrofuran; 40 mg/kg; iv; Male; Harlan Sprague Dawley
Rat [5] = assay: concentration in plasma after dosing; conditions: 2 min; dosed: 2-Methyltetrahydrofuran; 40 mg/kg; iv; Male; Harlan Sprague Dawley
Rat [6] = assay: concentration in liver after dosing; conditions: 1 h; dosed: Fluorotelomer alcohol 8+2; 80 mg/kg; oral; Female; Harlan Sprague Dawley
Rat [7] = assay: concentration in brain after dosing; conditions: 1 h; dosed: Fluorotelomer alcohol 8+2; 80 mg/kg; oral; Female; Harlan Sprague Dawley
Rat [8] = assay: concentration in brain after dosing; conditions: 12 h; dosed: Fluorotelomer alcohol 8+2; 80 mg/kg; oral; Female; Harlan Sprague Dawley
Rat [9] = assay: concentration in plasma after dosing; conditions: dosed: Fluorotelomer alcohol 8+2, 12 mg/kg, oral, Male, Harlan Sprague Dawley
Rat [10] = assay: concentration in kidney after dosing; conditions: 6 h; dosed: Fluorotelomer alcohol 8+2; 24 mg/kg; oral; Male; Harlan Sprague Dawley
Rat [11] = assay: concentration in plasma after dosing; conditions: dosed: 678-39-7, 12 mg/kg, iv, Male, F344
Rat [12] = assay: concentration in plasma after dosing; conditions: 0.25 h; dosed: Perfluorohexanoic Acid; 40 mg/kg; iv; Male; F344
Rat [13] = assay: concentration in liver after dosing; conditions: 0.5 h; dosed: Perfluorohexanoic Acid; 80 mg/kg; oral; Male; Harlan Sprague Dawley
Rat [14] = assay: concentration in brain after dosing; conditions: 3 h; dosed: Perfluorohexanoic Acid; 80 mg/kg; oral; Male; Harlan Sprague Dawley
Rat [15] = assay: concentration in plasma after dosing; conditions: dosed: Perfluorohexanoic Acid, 40 mg/kg, oral, Male, Harlan Sprague Dawley
Rat [16] = assay: concentration in plasma after dosing; conditions: dosed: Perfluorohexanoic Acid, 40 mg/kg, oral, Male, Harlan Sprague Dawley; remark: listed apart in the source
Rat [17] = assay: concentration in plasma after dosing; conditions: dosed: Perfluorohexanoic Acid, 40 mg/kg, oral, Male, Harlan Sprague Dawley; remark: listed apart in the source
Rat [18] = assay: concentration in plasma after dosing; conditions: dosed: Perfluorohexanoic Acid, 80 mg/kg, oral, Male, Harlan Sprague Dawley
human = assay: concentration in expired air after dosing; conditions: dosed: trichloroethylene, 100 ppm, inhalation, duration: 4 hr, person
Procedure, shortened: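 Sampling and analytical methods are those of each source and frequently went unreported. The concentration-versus-time and amount-versus-time points were compiled from published in vivo toxicokinetic studies and two structured collections. Most were digitised from plot screenshots with WebPlotDigitizer, with others copied from tables, in the reported units.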

Rat [19] = assay: concentration in brain after dosing; conditions: 24 h; dosed: Perfluorooctane Sulfonate; 20 mg/kg; oral; Male; Harlan Sprague Dawley
Rat [20] = assay: concentration in liver after dosing; conditions: 24 h; dosed: Perfluorooctane Sulfonate; 20 mg/kg; oral; Male; Harlan Sprague Dawley
Rat [21] = assay: concentration in brain after dosing; conditions: 864 h; dosed: Perfluorooctane Sulfonate; 20 mg/kg; oral; Male; Harlan Sprague Dawley
Rat [22] = assay: concentration in liver after dosing; conditions: 1848 h; dosed: Perfluorooctane Sulfonate; 2 mg/kg; oral; Female; Harlan Sprague Dawley
Rat [23] = assay: concentration in plasma after dosing; conditions: dosed: Perfluorooctane Sulfonate, 2 mg/kg, iv, Male, F344
Rat [24] = assay: concentration in liver after dosing; conditions: 3360 h; dosed: Perfluorooctane Sulfonate; 2 mg/kg; oral; Female; Harlan Sprague Dawley
Rat [25] = assay: concentration in plasma after dosing; conditions: 18 h; dosed: Gemfibrozil; 4.29 mg/kg; oral; Male; Sprague-Dawley
Rat [26] = assay: concentration in plasma after dosing; conditions: 2 h; dosed: Gemfibrozil; 4.29 mg/kg; oral; Male; Sprague-Dawley
Rat [27] = assay: concentration in plasma after dosing; conditions: 15 h; dosed: Gemfibrozil; 4.29 mg/kg; oral; Male; Sprague-Dawley
Rat [28] = assay: concentration in plasma after dosing; conditions: 10 min; dosed: Gemfibrozil; 50 mg/kg; oral; Male; Sprague-Dawley
Rat [29] = assay: concentration in plasma after dosing; conditions: 6 h; dosed: Gemfibrozil; 50 mg/kg; oral; Male; Sprague-Dawley

CC1CCCO1 (centres undefined) [2-Methyltetrahydrofuran]
Conditions	concentration in brain [ng/mL]	concentration in plasma [ng/mL]
Rat [1]	–	26900
Rat [2]	9940	–
Rat [3]	–	14500
Rat [4]	–	45700
Rat [5]	–	59400

O=C(O)CCC(F)(F)C(F)(F)C(F)(F)C(F)(F)C(F)(F)C(F)(F)C(F)(F)F [Fluorotelomer acid 7+3]
Conditions	concentration in brain [ng/g]	concentration in kidney [ng/g]	concentration in liver [ng/g]
Rat [6]	–	–	1620
Rat [7]	277	–	–
Rat [8]	484	–	–
Rat [10]	–	822	–

concentration in plasma [ng/mL]
Conditions	0.5 h	3 h	5 min	9 h
Rat [9]	116	–	–	264
Rat [11]	–	807	11.6	–

O=C(O)C(F)(F)C(F)(F)C(F)(F)C(F)(F)C(F)(F)F [Perfluorohexanoic Acid]
Conditions	concentration in brain [ng/g]	concentration in liver [ng/g]	concentration in plasma [ng/mL]
Rat [12]	–	–	7150
Rat [13]	–	102000	–
Rat [14]	1460	–	–

Conditions	concentration in plasma [ng/mL]
Rat [15], 3 h	48700
Rat [15], 5 min	28800
Rat [16], 3 h	56400
Rat [16], 5 min	32900
Rat [17], 0.25 h	44500
Rat [17], 6 h	26700
Rat [18], 0.25 h	91200
Rat [18], 24 h	239

ClC=C(Cl)Cl [trichloroethylene]
human
Conditions	concentration in expired air
0 h	1940 nM
0.053 h	22.4 ppm
0.17 h	302 nM
0.2372 h	3.23 ppm
0.3175 h	7.33 ppm
0.4773 h	6.01 ppm
0.5 h	200 nM
0.5703 h	2.6 ppm
0.97 h	1.56 ppm
1 h	129 nM
1.022 h	2.96 ppm
1.5 h	101 nM
2 h	79 nM
2.009 h	0.691 ppm
2.015 h	1.22 ppm
2.5 h	62 nM
3 h	61 nM
3.5 h	54 nM
4 h	49 nM
4.021 h	0.521 ppm
4.039 h	1.03 ppm
4.5 h	43 nM
5 h	42 nM
5.996 h	0.868 ppm
6 h	33 nM
6.02 h	0.517 ppm
7 h	27 nM
7.979 h	0.777 ppm
8 h	21 nM
9 h	21 nM
10 h	16 nM
10.1 h	0.554 ppm
326 s	12.3 ppm

O=S(=O)([O-])C(F)(F)C(F)(F)C(F)(F)C(F)(F)C(F)(F)C(F)(F)C(F)(F)C(F)(F)F [Perfluorooctane Sulfonate]
Conditions	concentration in brain [ng/g]	concentration in liver [ng/g]
Rat [19]	9740	–
Rat [20]	–	157000
Rat [21]	2330	–
Rat [22]	–	6900
Rat [24]	–	1350

Rat [23]
Conditions	concentration in plasma [ng/mL]
12 h	4020
1200 h	875

Cc1ccc(C)c(OCCCC(C)(C)C(=O)O)c1 [Gemfibrozil]
Conditions	concentration in plasma [ng/mL]
Rat [25]	127
Rat [26]	234
Rat [27]	285
Rat [28]	76500
Rat [29]	7260
